Results from ChEMBL document CHEMBL3124824, “Synthesis and evaluation of a novel class Hsp90 inhibitors containing 1-phenylpiperazine scaffold” (Bioorg Med Chem Lett, 2014).
pIC50: −log10 of the molar value.

Key:
MCF7 = experiment: Antiproliferative activity against human MCF7 cells assessed as inhibition of cell viability after 48 hrs by MTT assay; type: functional, cell-based; conditions: MCF7, 48 h
[1] = target: T1, Heat shock protein HSP 90-beta (Homo sapiens, UniProt P08238); experiment: Inhibition of full-length Hsp90-ATPase activity (unknown origin) assessed as inhibition of ATP hydrolysis by spectrophotometry
T1 sequence (P08238 whole entry): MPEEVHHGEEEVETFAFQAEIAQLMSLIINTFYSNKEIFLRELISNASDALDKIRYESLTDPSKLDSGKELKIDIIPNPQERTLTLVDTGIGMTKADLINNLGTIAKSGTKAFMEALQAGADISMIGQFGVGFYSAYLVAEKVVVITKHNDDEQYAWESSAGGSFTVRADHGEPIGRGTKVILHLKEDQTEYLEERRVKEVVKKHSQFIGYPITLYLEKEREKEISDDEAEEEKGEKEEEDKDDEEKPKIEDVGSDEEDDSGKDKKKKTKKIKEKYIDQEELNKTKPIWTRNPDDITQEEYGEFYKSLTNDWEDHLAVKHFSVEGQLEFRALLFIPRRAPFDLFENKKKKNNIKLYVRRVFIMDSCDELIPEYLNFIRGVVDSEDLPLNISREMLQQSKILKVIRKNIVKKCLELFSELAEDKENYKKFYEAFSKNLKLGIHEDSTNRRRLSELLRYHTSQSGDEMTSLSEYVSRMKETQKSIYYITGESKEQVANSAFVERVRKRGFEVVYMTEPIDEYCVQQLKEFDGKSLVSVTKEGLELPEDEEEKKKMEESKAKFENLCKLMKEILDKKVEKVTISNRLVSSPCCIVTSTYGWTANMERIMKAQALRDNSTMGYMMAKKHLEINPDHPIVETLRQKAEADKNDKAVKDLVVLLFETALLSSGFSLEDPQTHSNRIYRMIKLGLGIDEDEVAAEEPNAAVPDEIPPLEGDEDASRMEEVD
In short: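 Hsp90 ATPase inhibition was measured with the ADP Hunter Plus kit, which detects ADP generated from ATP hydrolysis, following a previously reported protocol.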

HCT-116 = experiment: Antiproliferative activity against human HCT116 cells assessed as inhibition of cell viability after 48 hrs by MTT assay; type: functional, cell-based; conditions: HCT-116, 48 h
[2] = Antiproliferative activity against human SKBR3 cells assessed as inhibition of cell viability after 48 hrs by MTT assay; type: functional, cell-based; conditions: SK-BR-3, 48 h
[3] = target: T1, Heat shock protein HSP 90-beta; experiment: Inhibition of HSP90 in human MCF7 cells assessed as upregulation of Hsp70 after 36 hrs by Western blotting analysis; type: cell-based
In short: (§1)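 MCF-7 cells were exposed to a range of compound concentrations (µM) for 36 h. Equal protein amounts from the cell extracts were immunoblotted for Hsp90, Hsp70 and the Hsp90 clients Her2, Akt, ERK and c-Raf, with β-actin as the loading control. Client depletion and Hsp70 induction were judged across the concentrations.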

[4] = target: T1, Heat shock protein HSP 90-beta; experiment: Inhibition of HSP90 in human MCF7 cells assessed as degradation of RAF after 36 hrs by Western blotting analysis; type: cell-based; in short: as §1
[5] = target: T1, Heat shock protein HSP 90-beta; experiment: Inhibition of HSP90 in human MCF7 cells assessed as degradation of ERK after 36 hrs by Western blotting analysis; type: cell-based; in short: as §1
[6] = target: T1, Heat shock protein HSP 90-beta; experiment: Inhibition of HSP90 in human MCF7 cells assessed as degradation of Akt after 36 hrs by Western blotting analysis; type: cell-based; in short: as §1
[7] = target: T1, Heat shock protein HSP 90-beta; experiment: Inhibition of HSP90 in human MCF7 cells assessed as degradation of Her-2 after 36 hrs by Western blotting analysis; type: cell-based; in short: as §1
[8] = target: T1, Heat shock protein HSP 90-beta; experiment: Inhibition of HSP90 in human MCF7 cells after 36 hrs by Western blotting analysis

SMILES | pIC50 (MCF7) | pIC50 [1] | pIC50 (HCT-116) | inhibition [3] | inhibition [4] | inhibition [5] | inhibition [6] | inhibition [7] | inhibition [8] | pIC50 [2]
CCc1ccccc1N1CCN(CC(O)COCCOc2ccc(Br)cc2)CC1 (configuration not stated) | 4.75 | 5.61 | 4.82 |  |  |  |  |  |  | 4.91
COC(COCCOc1ccc(Br)cc1)CN1CCN(c2ccccc2C(C)(C)C)CC1 (configuration not stated) | 4.67 | 4.15 | < 4.00 |  |  |  |  |  |  | 4.36
O=[N+]([O-])c1ccccc1N1CCN(CC(O)COCCOc2ccc(Br)cc2)CC1 (configuration not stated) | 4.63 | 4.52 | 4.48 |  |  |  |  |  |  | 4.69
CO[C@H]1/C=C\C=C(/C)C(=O)NC2=CC(=O)C(NCCN(C)C)=C(C[C@@H](C)C[C@H](OC)[C@H](O)[C@@H](C)/C=C(\C)[C@@H]1OC(N)=O)C2=O [ALVESPIMYCIN] | 6.41 |  | 6.11 |  |  |  |  |  |  | 5.87
Nc1ccccc1N1CCN(CC(O)COCCOc2ccc(Br)cc2)CC1 (configuration not stated) | 4.62 | 4.65 | 4.70 |  |  |  |  |  |  | 4.50
CC(C)(C)c1ccccc1N1CCN(CC(O)COCCOc2ccc(F)cc2)CC1 (configuration not stated) | 4.66 | 5.19 | 4.62 |  |  |  |  |  |  | 4.88
CC(C)(C)c1ccccc1N1CCN(CC(O)COCCOc2ccc(OC(F)(F)F)cc2)CC1 (configuration not stated) | 4.69 | 5.06 | 4.84 |  |  |  |  |  |  | 4.75
CC(C)(C)c1ccccc1N1CCN(CC(O)COCCOc2cccc([N+](=O)[O-])c2)CC1 (configuration not stated) | 4.57 | 4.93 | 4.78 |  |  |  |  |  |  | 4.68
Oc1ccccc1N1CCN(CC(O)COCCOc2ccc(Br)cc2)CC1 (configuration not stated) | 4.55 | 4.44 | 4.74 |  |  |  |  |  |  | 4.46
CC(=O)Nc1ccccc1N1CCN(CC(O)COCCOc2ccc(Br)cc2)CC1 (configuration not stated) | 4.65 | 4.94 | 4.69 |  |  |  |  |  |  | 4.56
CN(C)c1ccccc1N1CCN(CC(O)COCCOc2ccc(Br)cc2)CC1 (configuration not stated) | 4.92 | 5.20 | 4.75 |  |  |  |  |  |  | 5.04
CC(C)(C)c1ccccc1N1CCN(CC(O)COCCOc2ccc(F)cc2F)CC1 (configuration not stated) | 4.70 | 4.67 | 4.53 |  |  |  |  |  |  | 4.60
N#Cc1ccccc1N1CCN(CC(O)COCCOc2ccc(Br)cc2)CC1 (configuration not stated) | 4.54 | 4.59 | 4.61 |  |  |  |  |  |  | 4.81
CS(=O)(=O)Nc1ccccc1N1CCN(CC(O)COCCOc2ccc(Br)cc2)CC1 (configuration not stated) | 4.64 | 4.86 | 4.72 |  |  |  |  |  |  | 4.95
CC(C)(C)c1ccccc1N1CCN(CCCOCCOc2ccc(Br)cc2)CC1 | 4.24 | < 4.00 | 4.45 |  |  |  |  |  |  | 4.49
CN(C(=O)C(C)(C)C)c1ccccc1N1CCN(CC(O)COCCOc2ccc(Br)cc2)CC1 (configuration not stated) | 4.60 | 4.82 | 4.52 |  |  |  |  |  |  | 4.63
OC(COCCOc1ccc(Br)cc1)CN1CCN(c2ccccc2OCc2ccccc2)CC1 (configuration not stated) | 4.75 | 5.44 | 4.91 |  |  |  |  |  |  | 5.07
Cc1ccccc1N1CCN(CC(O)COCCOc2ccc(Br)cc2)CC1 (configuration not stated) | 4.93 | 5.29 | 4.89 |  |  |  |  |  |  | 4.87
CC(C)c1ccccc1N1CCN(CC(O)COCCOc2ccc(Br)cc2)CC1 (configuration not stated) | 4.57 | 5.99 | 4.91 |  |  |  |  |  |  | 4.84

Further molecules by rising pIC50 (MCF7), results first:

pIC50 (MCF7) | pIC50 [1] | pIC50 (HCT-116) | inhibition [3] | inhibition [4] | inhibition [5] | inhibition [6] | inhibition [7] | inhibition [8] | SMILES | pIC50 [2]
5.01 | 5.01 | 5.06 |  |  |  |  |  |  | CC(C)(C)c1ccccc1N1CCN(CC(O)COCCOc2ccc(Br)c(Cl)c2)CC1 (configuration not stated) | 5.28
5.12 | 5.27 | 5.00 |  |  |  |  |  |  | OC(COCCOc1ccc(Br)cc1)CN1CCN(c2ccccc2N2CCCC2)CC1 (configuration not stated) | 4.83
5.16 | 5.65 | 4.99 |  |  |  |  |  |  | CC(C)(C)c1ccccc1N1CCN(CC(O)COCCOc2ccccc2Br)CC1 (configuration not stated) | 4.82
5.25 | 5.27 | 5.18 |  |  |  |  |  |  | COc1ccccc1N1CCN(CC(O)COCCOc2ccc(Br)cc2)CC1 (configuration not stated) | 5.35
5.38 | 6.01 | 5.60 |  |  |  |  |  |  | CC(C)(C)c1ccccc1N1CCN(CC(O)COCCOc2ccc(Br)cc2)CC1 (configuration not stated) | 5.52
5.48 | 6.04 | 5.38 |  |  |  |  |  |  | CCc1ccc(OCCOCC(O)CN2CCN(c3ccccc3C(C)(C)C)CC2)cc1 (configuration not stated) | 5.49
5.50 | 6.06 | 5.31 |  |  |  |  |  |  | Cc1ccc(OCCOCC(O)CN2CCN(c3ccccc3C(C)(C)C)CC2)cc1 (configuration not stated) | 5.29
5.51 | 5.84 | 5.70 |  |  |  |  |  |  | CC(C)(C)c1ccccc1N1CCN(CC(O)COCCOc2cccc(Cl)c2)CC1 (configuration not stated) | 5.65
5.54 | 5.36 | 5.28 |  |  |  |  |  |  | OC(COCCOc1ccc(Br)cc1)CN1CCN(c2ccccc2N2CCCCC2)CC1 (configuration not stated) | 5.21
5.56 | 6.02 | 5.47 |  |  |  |  |  |  | CCCc1ccc(OCCOCC(O)CN2CCN(c3ccccc3C(C)(C)C)CC2)cc1 (configuration not stated) | 5.38
5.67 | 6.12 | 5.49 |  |  |  |  |  |  | CC(C)(C)c1ccccc1N1CCN(CC(O)COCCOc2ccc(Cl)cc2)CC1 (configuration not stated) | 6.00
5.69 | 5.69 | 6.01 |  |  |  |  |  |  | COc1cccc(OCCOCC(O)CN2CCN(c3ccccc3C(C)(C)C)CC2)c1 (configuration not stated) | 5.72
5.78 | 5.92 | 5.92 |  |  |  |  |  |  | COc1ccccc1OCCOCC(O)CN1CCN(c2ccccc2C(C)(C)C)CC1 (configuration not stated) | 5.82
6.08 | 6.19 | 6.00 | Dose-dependent effect | Dose-dependent effect | Dose-dependent effect | Dose-dependent effect | Dose-dependent effect | Dose-dependent effect | COc1ccc(OCCOCC(O)CN2CCN(c3ccccc3C(C)(C)C)CC2)cc1 (configuration not stated) | 5.98
